Laboratory results taken from paper PMC11094580 (EFSA Journal, 2024).
Like-named read-outs stand apart in the source and are kept apart here.

Columns and labels:
[1] = ref Bugianesi et al. (2002), cited from earlier work
[2] = test system: Pig caecum; details: anaerobic incubation 0-24 h; ref Labib et al. (2004); cited from earlier work
[3] = ref Gardana et al. (2007), cited from earlier work
[4] = cited from earlier work
[5] = target: simvastatin metabolism in rat liver microsomes; details: ref Ubeaud et al. (1999); cited from earlier work
[6] = test system: Bifidobacterium longum R0175; details: 25 μg/mL, cultures of B. longum; ref Pereira‐Caro et al. (2016); cited from earlier work
[7] = test system: human peripheral blood lymphocytes; experiment: In vitro micronucleus assay with FISH analysis
[8] = test system: Salmonella typhimurium (TA98, TA100, TA102, TA1535, TA1537) and E. coli WP2uvrA; experiment: Bacterial reverse mutation assay; assay type: cell-based; details: for concentration with reduction in growth of bacterial background lawns: plate incorporation; for concentration with reduction of bacterial background lawns: pre-incubation
[9] = Stability in solution; assay type: physicochemical
Procedure, shortened: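 Test compound was dissolved at 10 g per 100 g propylene glycol and stored at 25 ± 2°C and 60 ± 5% RH, with sampling at 1, 2, 3 and 4 months; recovery was the read-out. Separately, aqueous buffer solutions (50 mg/kg) at pH 3, 5 and 7 were incubated at 90°C as accelerated testing.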

[10] = test system: CYP3A4; details: testosterone (10 μM); ref Lu et al. (2011); cited from earlier work
[11] = target: simvastatin metabolism; details: rat and human hepatocytes and microsomes; ref Ubeaud et al. (1999); cited from earlier work
[12] = test system: CYP2C19; details: ref Lu et al. (2011); cited from earlier work
[13] = 10 h post dosing; ref Felgines et al. (2000); cited from earlier work
[14] = 24 h urine, ref Aschoff et al. (2016), cited from earlier work
[15] = test system: Wistar rats; details: Gavage, M, 3/group; ref Ortiz‐Andrade et al. (2008); cited from earlier work
[16] = test system: Lactobacillus rhamnosus subsp. Rhamnosus NCTC 10302; details: 25 μg/mL, cultures of L. rhamnosus; ref Pereira‐Caro et al. (2016); cited from earlier work
[17] = test system: CYP450 isoforms; details: read-out: IC50 or Ki values; certain CYP450 isoforms; ref Lu et al. (2011); cited from earlier work
[18] = ref Rebello et al. (2020), cited from earlier work
[19] = test system: Sprague Dawley rats; experiment: Dose range-finding study for the EOGRT study, dietary; assay type: in vivo, rat
[20] = test system: Intestinal bacteria isolated from human faeces; details: 5 mg flavonoids in 50 mL broth, 2 days, anaerobic; ref Kim et al. (1998); cited from earlier work
[21] = test system: quinine metabolism in human liver microsomes; details: substrate quinine; ref Fasinu et al. (2013), Ho et al. (2001); cited from earlier work
[22] = test system: Wistar rats; experiment: 28-day dose range-finding oral toxicity study in Wistar rats; assay type: in vivo, rat
Procedure, shortened: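 Test compound given by gavage at 1000 to 5000 mg/kg bw per day; haematology, clinical chemistry and organ weights, including uterus weight, were recorded.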

[23] = ref Ma et al. (2006), cited from earlier work
[24] = test system: human faecal slurries; details: 50 μmol incubated, ref Pereira‐Caro et al. (2015), cited from earlier work
[25] = Octanol/water partition coefficient; assay type: physicochemical

O=C1CC(c2ccc(O)cc2)Oc2cc(O)cc(O)c21 (stereo not shown) [naringenin, 4H‐1‐Benzopyran‐4‐one, 2,3‐dihydro‐5,7‐dihydroxy‐2‐(4‐hydroxyphenyl)‐]
C max ([1]; 3.8 mg (14 μmol), tomato paste/oil): 32 ± 8 ng/mL
unconjugated naringenin in plasma ([1]; 3.8 mg, tomato paste test meal): did not find unconjugated naringenin in plasma samples
Plasma half-life ([1]; 3.8 mg, tomato paste/oil): Decline by 2 h and later
Results: microbial transformation products [2]: Naringenin was transformed to 3‐(4‐hydroxyphenyl)‐propionic acid and 3‐phenylpropionic acid
C max (plasma naringenin) ([3]; BOJ 150 mL, 6 mg (22 μmol)): 16.4 ng/mL
C max (plasma naringenin) ([3]; BOJ 300 mL, 12 mg (44 μmol)): 34 ng/mL
increase of solubility in water upon change of pH ([4]; 25°C, pH from 6.5 to 8.5, ref Lucas‐Abellán et al. (2019)): ~ 20 fold
increase of solubility in water upon increase of temperature ([4]; from 25 to 35°C, ref Zhang et al. (2013), Lucas‐Abellán et al. (2019)): 2 factor
Ki [5]: 30 µM
Recovery [6]: 88%
MN centromere-negative (FISH analysis) ([7]; 4‐h treatment with or without S9‐mix, naringenin 75, 200 and 250 μg/mL): > 64%
Result ([7]; 125, 150, 200 μg/mL (4 h + 24 h, +S9)): Positive FISH analysis indicates that naringenin induced micronuclei by a clastogenic mechanism
Result ([7]; 125, 150, 200, 250 μg/mL (4 h + 24 h, –S9)): Positive FISH analysis indicates that naringenin induced micronuclei by a clastogenic mechanism
MNBN frequency ([7]; 24 h + 24 h treatment): no statistically significant increase
Result ([8]; Experiment 1: 1.5–5000 μg/plate (+/− S9, plate incorporation)): Negative
Result ([8]; Experiment 2: 1.5–5000 μg/plate (+/− S9, pre‐incubation)): Negative
frequency of revertant colonies ([8]; TA102, 50 μg/plate, absence of S9‐mix): 262 ± 23.8
time stable when dissolved in propylene glycol ([9]; 25 ± 2°C, 60 ± 5% RH): at least 4 months
time for which stability was demonstrated ([9]; aqueous buffer solutions (50 mg/kg) pH 3, 5, 7 at 90°C): up to 8 h
Ki [11]: 5 to 30 µM
IC50 [12]: < 5 µM
naringenin in caecal contents [13]: 15 μmol/caecum
proportion of naringenin excreted in the urine ([14]; after orange fruit (400 g)): 12.9%
proportion of naringenin excreted in the urine ([14]; after pasteurised orange juice (719 g)): 20.3%
LD50 [15]: > 5000 mg/kg bw
Recovery [16]: 83%
IC50 [17]: ~10 µM
AUC0‐24h ([18]; 150 mg): 67.61 ± 24.26 µM·h
T max ([18]; 150 mg): 2 h
half-life in plasma ([18]; 150 mg): 3 h
T max ([18]; 150 mg, listed as Nar‐A): 3.2 ± 0.7 h
AUC0‐24h ([18]; 600 mg): 199.05 ± 24.36 µM·h
T max ([18]; 600 mg): 2 h
half-life in plasma ([18]; 600 mg): 2.65 h
T max ([18]; 600 mg, listed as NAR‐A): 2.4 ± 0.7 h
mean pre-coital interval ([19]; 20,000 mg/kg feed (G3)): 7.6 days
clinical signs, mortality, morbidity ([19]; all dose groups): No clinical signs of toxicity, no mortality or morbidity
dose up to which no toxicity was produced ([19]; females): ≤ 2724 mg/kg bw per day
dose up to which no toxicity was produced ([19]; males): ≤ 2205 mg/kg bw per day
dietary concentration up to which no toxicity was produced ([19]; males 29 days, females 51–62 days): up to 25,000 mg/kg feed
Results: bacterial metabolism [20]: transformed to phenolic acids
IC50 [21]: 139 to 188 µM
uterus weight ([22]; gavage 28 days): no effects on uterus weight
Mortality ([22]; gavage, doses from 1000 to 5000 mg/kg bw per day): Mortality was observed at the highest dose tested
C max for total naringenin ([23]; 30 mg/kg bw): 16.9 ng/mL
C max of unconjugated naringenin ([23]; 30 mg/kg bw): 2.9 ng/mL
time to C max for total naringenin (including the conjugates) ([23]; 30 mg/kg bw): 0.5 h
C max for total naringenin ([23]; 90 mg/kg bw): 28 ng/mL
C max of unconjugated naringenin ([23]; 90 mg/kg bw): 3.7 ng/mL
plasma half-life of total naringenin ([23]; 90 mg/kg bw): 7.6 h
time to C max for total naringenin (including the conjugates) ([23]; 90 mg/kg bw): 2 h
C max for total naringenin ([23]; 270 mg/kg bw): 43.8 ng/mL
C max of unconjugated naringenin ([23]; 270 mg/kg bw): 4.4 ng/mL
plasma half-life of total naringenin ([23]; 270 mg/kg bw): 10.5 h
time to C max for total naringenin (including the conjugates) ([23]; 270 mg/kg bw): 2 h
time to C max of unconjugated naringenin ([23]; 30, 90 or 270 mg/kg bw oral gavage): ≤ 15 min
naringenin excreted in bile ([23]; bile duct-cannulated rats): 12%
naringenin excreted in urine [23]: 6.25%
naringenin remaining ([24]; after 4 h of incubation): 26 to 36 µmol
naringenin remaining ([24]; after 6 h of incubation): 13 to 28 µmol
naringenin remaining ([24]; after 24 h of incubation): 3 to 8 µmol
octanol/water partition coefficient [25]: 2.52
